UCH37 inh = inhibitors of human UCH37 deubiquitinase, primary screen, biochemical, Ub-AMC cleavage, fluorescence | purified proteasome/UCH37 | inhibition, % (concentration not given with the values) | 330,000 compounds, 0.33% hits | AID 588478, 2011;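 active = mean inhibition over replicate wells above about 20%, limit read from the data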;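 also: 0% = compound-free wells with enzyme and 100% = wells lacking proteasome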
Target sequence (Q9Y5K5 whole entry, looked up): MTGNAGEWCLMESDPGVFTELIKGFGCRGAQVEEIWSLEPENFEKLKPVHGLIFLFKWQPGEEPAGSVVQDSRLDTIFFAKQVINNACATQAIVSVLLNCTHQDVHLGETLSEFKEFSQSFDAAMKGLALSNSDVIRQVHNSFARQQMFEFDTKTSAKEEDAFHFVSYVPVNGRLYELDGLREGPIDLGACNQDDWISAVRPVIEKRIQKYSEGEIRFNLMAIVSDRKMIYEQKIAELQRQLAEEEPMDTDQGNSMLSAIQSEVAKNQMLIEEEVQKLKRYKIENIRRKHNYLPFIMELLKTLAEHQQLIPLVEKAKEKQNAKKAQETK
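Signal – fluorescence, ex 355 nm, em 460 nm · System – Proteasome-bound UCH37 · Input – 0.15 nM proteasome as dispensed · Timing – 30 min preincubation with enzyme, 25 min cleavage at room temperature · Read-out basis – percent inhibition of cleavage signal versus uninhibited and no-proteasome wells · Medium – Tris-HCl pH 7.4 with ATP-MgCl2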
Cardio protect = cardioprotection against H2O2-induced cell death, primary screen, uHTS, H9c2 cells, ATPLite luminescence. H9c2 cardiomyocytes, H2O2 injury protection, 2 h. protection from H2O2 cell death, % at 20 µM. 360,000 compounds, 0.63% hits. AID 588492, 2011;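 active = compounds giving at least 50% protection of heart cells from peroxide-induced death in the single-dose screen, raw or plate-pattern-corrected value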;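 also: 0% = DMSO wells with peroxide and 100% = DMSO wells without peroxide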
hiPSC survival = enhancers of single-cell hiPSC survival, primary screen, ATPlite luminescence; survival enhancement, % at 20 µM; AID 602274, 2012; 360,000 compounds, 0.044% hits; 100% = ROCK inhibitor wells, 0% = DMSO; in the data active = survival enhancement above about 18%;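 also: cells exposed to compounds for 16 hours before the ATP read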
MIN6 prolif = inducers of MIN6 beta-cell proliferation, primary screen, ATP luminescence, uHTS; 330,000 compounds, 0.29% hits; proliferation, % at 10 µM; AID 2380, 2010; MIN6 cells proliferation, ATPlite luminescence, 48 h; cells starved in 0.2% serum; 100% = growth in 10% serum;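 active = compounds whose signal lies at least 3.5 SD above the mean of all wells on their plate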;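 also: 0% = DMSO-treated cells in low-serum medium and 100% = 10% serum control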
CRFR2-BP ag = agonists of CRF-BP/CRF-R2 complex, primary screen, cell-based, HEK293, calcium dye fluorescence, uHTS. AID 588473, 2011. calcium dye fluorescence (FLIPR); percent of saturating CRF peptide response. CRF-binding protein / CRF receptor 2 complex (human). activation, % at 13.2 µM. 350,000 compounds, 0.46% hits;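 active = activation of at least 50%, plus an integration ratio under a set limit after plate pattern correction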;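 also: plate controls were neutral control wells without compound for no effect and CRF at EC100 for full effect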
CRFBP-R2 block = antagonists of CRF-BP/CRF-R2 complex, primary screen, cell-based, HEK293, calcium dye fluorescence, uHTS. inhibition, % at 11.8 µM. 350,000 compounds, 0.59% hits. CRF-induced calcium fluorescence;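 active = inhibition of the ligand-induced calcium signal above about 50% at the single tested concentration, limit read from the data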
Numbers without * were called inactive; . = no result shown. Sampled rows, rich in hits. Any-hit rate of the full collection: about 2.1%.

SMILES	UCH37 inh	Cardio protect	hiPSC survival	MIN6 prolif	CRFR2-BP ag	CRFBP-R2 block
C=CCN1C(c2cccc(C(F)(F)F)c2)=CS/C1=C(/C#N)c1nnc(N2CCOCC2)n1-c1ccccc1	10	5	0	0	108*	-2
O=[N+]([O-])c1ccc(Cl)c(C=NNc2nc(N3CCOCC3)nc(N3CCOCC3)n2)c1	4	.	.	.	.	.
CC1CCN(Cc2nc3c(c(=O)n(C)c(=O)n3C)n2CCCc2ccccc2)CC1	1	56*	0	1	0	6
CC(=NNC(=O)c1ccc([N+](=O)[O-])cc1)C(=NO)C(=O)Nc1ccccc1	3	.	.	.	.	.
CC1C/C(=C/c2ccncc2)C(=O)/C(=C/c2ccncc2)C1 (stereo not drawn)	3	-17	53*	-8	-2	18
O=C(NC=NO)C1=NOC(CNc2ncc(C(F)(F)F)cc2Cl)C1 (stereo not drawn)	1	.	.	.	.	.
Cc1cc(C)n2[nH]c(=O)c(N=Nc3ccc(S(N)(=O)=O)cc3)c2n1	25*	10	2	1	-5	8
Cc1cccc2cc(/C=N/NC(=O)c3ccccc3O)c(Cl)nc12	.	-19	0	-6	55*	9
Cc1ccccc1OCC(=O)Nn1c(COc2ccccc2)nc2ccccc2c1=O	0	-14	0	0	2	-14
CN(Cc1nc2ccccc2c(=O)[nH]1)C(=O)c1cccc(S(=O)(=O)N2CCCC2)c1	0	40	-2	-4	0	2
CCOC(=O)c1sc(NC(=O)c2cc(-c3ccccc3)nc3ccccc23)c(C#N)c1C	6	-32	4	-4	53*	35
O=S(=O)(NN=Cc1ccc2c(c1)OCCO2)c1ccc(Cl)cc1	4	.	.	.	.	.
C/C(=N\NC(=O)c1nnn(-c2nonc2N)c1CN1CCc2ccccc21)c1ccccc1O	.	58*	0	-8	2	4
CCOC(=O)c1sc(NC(=O)c2cccc(S(=O)(=O)N3CCN(C)CC3)c2)cc1C	0	1	-3	0	-2	67*
COC(=O)c1ccccc1NC(=O)c1cnn2c(C)cc(C)nc12	1	1	0	1	-1	-8
Cc1[nH]c2ccccc2c1SCCNC(=O)c1ccc(S(=O)(=O)N2CCCC2)cc1	3	-1	5	0	-4	114*
CC(=NNC(=O)CNC(=O)c1cccs1)c1ccco1	5	.	.	.	.	.
CC(=O)Nc1ccc(Nc2nc(-c3sc(NC(C)=O)nc3C)cs2)cc1	.	57*	-1	-3	1	12
CCc1nc2ccc(C(=O)Nc3cccc(OCC(=O)N(C)C)c3)cn2c1N(C)Cc1cc2ccccc2s1	.	54*	1	.	.	.
O=C(Nc1ccncc1)c1cc(S(=O)(=O)N2CCOCC2)ccc1Cl	2	3	26*	5	0	14
O=C(COC(=O)Cc1n[nH]c(=O)c2ccccc12)Nc1c(Br)cc([N+](=O)[O-])cc1Br	3	97*	0	.	0	3
NN=CC(=NNc1ccc(Cl)cc1)C(=O)c1ccncc1	9	.	.	.	.	.
CC(C)c1c(C(=O)NN=Cc2ccc(Cl)cc2Cl)nnn1-c1nonc1N	0	.	.	.	.	.
O=C(Nc1ccc(OC(F)(F)F)cc1)Nc1cccc([N+](=O)[O-])c1	31*	-16	-1	-5	21	36
O=c1oc2ccccc2nc1/C=C(O)/C=C\c1ccccc1	.	2	9	-4	2	-26
SMILES	UCH37 inh	Cardio protect	hiPSC survival	MIN6 prolif	CRFR2-BP ag	CRFBP-R2 block
O=C(COc1cccc2c1CCNC2=O)Nc1cccc(F)c1	1	74*	0	3	4	-9
COC(=O)NN=Cc1sc(N2CCCCC2)nc1-c1cccs1	-10	.	.	.	.	.
Oc1c(Br)cc(Br)cc1C=Nc1nccs1	4	.	.	.	.	.
CCN1CCN(c2nc(C)nc3c2sc(=S)n3C)CC1	.	7	4	9	-3	-9
COc1cc(C=NNc2nc(C)cc(=O)[nH]2)ccc1O	10	.	.	.	.	.
CCOc1ccc(NC(=O)c2cc3c(C)nc4ccccc4c3o2)cc1	-1	61*	3	-2	1	-2
c1ccc(Nc2nc3ccccc3n3nnnc23)cc1	-6	28	3	2	13	-43
